Experimental data taken from publication PMC4272346 (Biochemistry, 2013).

How the values were obtained:
NS3h_E493Q = assay: FP-based DNA binding assay, displacement from mutant; design: species or system hepatitis C virus; details: Cy5-dT15 displacement at EC85 of protein
Method in brief: (§1)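 Fluorescence polarization displacement using C-terminally His-tagged NS3h helicase domain mutants and wildtype. Each protein was at its EC85 from titration, with the test compound added in DMSO. Excitation 635 nm, emission 667 nm. IC50 came from dose-response fits, and Ki from Cheng-Prusoff using protein EC50 and concentration, assuming competition with DNA.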

full-length NS3 = full-length NS3 (Hepatitis C virus genotype 1b, UniProt Q9WMX2); assay: Studies repeated with full-length NS3 with and without NS4A; details: presence and absence of NS4A
NS3h [1] = molecular target: T1, NS3h (Hepatitis C virus genotype 1b, UniProt Q9WMX2); assay: ATPase assay 2: NS3h-catalyzed ATP hydrolysis in the absence of nucleic acids; type: biochemical
NS3h [2] = molecular target: T1, NS3h; assay: Differential scanning calorimetry; type: binding; details: 10 μM NS3h, 300 μM ATA
Method in brief: (§2)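 Where present, dT20 was at 10 μM, and the test compound was at 10 μM–5 mM. Samples were heated 20–100 °C at 1 °C/min, with a repeat scan of the same sample as baseline. Fitting used a scaled two-state model. For the NS3h-dT20 samples, Tm versus compound concentration was fitted to a dose-response equation.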

NS3h-dT20 complex = NS3h-dT20 complex (Hepatitis C virus genotype 1b, UniProt Q9WMX2); assay: DSC of pre-assembled NS3h-dT20 complex; type: binding
Method in brief: as §2

NS3h_E291Q = assay: FP-based DNA binding assay, displacement from mutant; design: species or system hepatitis C virus; details: Cy5-dT15 displacement at EC85 of protein
Method in brief: as §1

NS3h_H369K = assay: as above; design: species or system hepatitis C virus; details: Cy5-dT15 displacement at EC85 of protein
Method in brief: as §1

NS3h [3] = molecular target: T1, NS3h; assay: Electrophoretic mobility shift assay of NS3h-Cy5-dT15 complex; type: binding
NS3h [4] = molecular target: T1, NS3h; assay: Isothermal titration calorimetry; type: binding
Method in brief: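 NS3h was dialysed overnight into 25 mM MOPS pH 7.0, 1.25 mM MgCl2, 0.01% Tween 20, quantified by A280 (ε 52,360 M−1cm−1) and used at 20 μM. The test compound was 250 μM in dialysis buffer, given as 16 injections of 3 μl at 300 s intervals at 5 °C, with the first injection excluded. Baseline was zeroed on the mean of the last three injections, then fitted to an independent sites model. Three titrations were run.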

NS3h [5] = molecular target: T1, NS3h; assay: ATPase assay 1: DNA; type: biochemical
NS3h (wildtype) [6] = details: read-out: IC50, polarization shift of a Cy5 labeled oligonucleotide; NS3h bound to Cy5-labeled DNA oligonucleotide; ref 11 (Mukherjee et al.); cited from earlier work
NS3h_D290N = assay: FP-based DNA binding assay, displacement from mutant; design: species or system hepatitis C virus; details: Cy5-dT15 displacement at EC85 of protein
Method in brief: as §1

NS3h R467E = assay: as above; design: species or system hepatitis C virus; details: Cy5-dT15 displacement at EC85 of protein
Method in brief: as §1

NS3h (wildtype) [7] = molecular target: T2, NS3h (wildtype) (Hepatitis C virus (genotype 1b, con1; …, UniProt Q9WMX2 1192-1657); assay: EMSA
NS3h (wildtype) [8] = molecular target: T2, NS3h (wildtype); assay: ITC

## O=C(O)C1=CC(=C(c2ccc(O)c(C(=O)O)c2)c2ccc(O)c(C(=O)O)c2)C=CC1=O [ATA, aurintricarboxylic acid]
NS3h_E493Q
  Relative Ki (Cheng-Prusoff) compared with wildtype NS3h: higher
full-length NS3
  Sensitivity of full-length NS3 compared with NS3h: not noted any differences in the sensitivity
NS3h [1]
  Ki: 450 ± 150 nM
NS3h [2]
  Change in enthalpy of unfolding (ΔΔH): -52.1 kcal/mol
  Increase of unfolding temperature of NS3h: 8 °C
NS3h-dT20 complex
  EC50: ~500000 nM
NS3h-dT20 complex; NS3h and dT20 10 μM each, dose response fit
  Maximum decrease of Tm of NS3h-dT20 complex: 11 ± 3 °C
NS3h_E291Q
  Relative Ki (Cheng-Prusoff) compared with wildtype NS3h: notably lower
NS3h_H369K
  Relative Ki (Cheng-Prusoff) compared with wildtype NS3h: similar
NS3h [3]
  IC50: 4000 nM
NS3h [4]
  Kd: 1300 ± 200 nM
NS3h [4]; 20 μM NS3h titrated with 250 μM ATA, 5 °C
  ATA monomers binding per NS3h (stoichiometry): 1.5
NS3h [4]; ITC, 5 °C
  ΔH of binding: -3.2 ± 0.14 kcal/mol
NS3h [4]; at 5 °C
  ΔS of binding: 63 J/mol K
  −TΔS of binding: -4.18 kcal/mol
NS3h [4]; at 5 °C, from Kd
  ΔG of binding: -7.39 ± 0.072 kcal/mol
NS3h [5]
  Ki: 1400 ± 200 nM
NS3h (wildtype) [6]
  IC50: 1400 nM
NS3h_D290N
  Relative Ki (Cheng-Prusoff) compared with wildtype NS3h: notably lower
NS3h R467E
  Relative Ki (Cheng-Prusoff) compared with wildtype NS3h: higher

B1: Cy5-dT15 (ssDNA)
DNA: TTTTTTTTTTTTTTT
NS3h (wildtype) [7]
  binding result: binds

B2: dT20 (ssDNA)
DNA: TTTTTTTTTTTTTTTTTTTT
NS3h (wildtype) [8]
  binding result: binds
